Experimental data published in ChEMBL document CHEMBL5360562 (Eur J Med Chem, 2023).

Legend:
Acinetobacter baumannii [1] = assay: Potentiation of Clarithromycin antibacterial activity against Acinetobacter baumannii AB967 assessed as clarithromycin MIC at 10 uM incubated for 16 hrs by broth microdilution method; assay type: functional
Acinetobacter baumannii [2] = assay: Potentiation of erythromycin antibacterial activity against Acinetobacter baumannii AB5075 assessed as erythromycin MIC at 5 uM incubated for 16 hrs by broth microdilution method; assay type: functional
Acinetobacter baumannii [3] = assay: Potentiation of rifampicin antibacterial activity against Acinetobacter baumannii AB5075 assessed as rifampicin MIC at 10 uM incubated for 16 hrs by broth microdilution method; assay type: functional
Pseudomonas aeruginosa [4] = assay: Potentiation of Clarithromycin antibacterial activity against Pseudomonas aeruginosa PAO1 assessed as clarithromycin MIC at 30 uM incubated for 16 hrs by broth microdilution method; assay type: functional
Pseudomonas aeruginosa [5] = assay: Antibacterial activity against Pseudomonas aeruginosa PAO1 assessed as inhibition of bacterial growth incubated for 16 hrs by broth microdilution method; assay type: functional
Summary of the method: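 Standalone MIC by broth microdilution. 6 h day cultures in cation-adjusted Mueller-Hinton broth (CAMHB) diluted to 5×10^5 CFU/mL. Compound added from 10 mM DMSO stock to 200 μM (highest concentration), then twofold serial dilution. Incubated stationary at 37 °C for 16 h. OD600 read; MIC is lowest concentration with <10% growth versus positive control.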

Acinetobacter baumannii [6] = assay: Potentiation of rifampicin antibacterial activity against Acinetobacter baumannii AB5075 assessed as fold reduction in rifampicin MIC at 10 uM incubated for 16 hrs by broth microdilution method; assay type: functional
Acinetobacter baumannii [7] = assay: Potentiation of erythromycin antibacterial activity against Acinetobacter baumannii AB5075 assessed as erythromycin MIC at 7.5 uM incubated for 16 hrs by broth microdilution method; assay type: functional
Acinetobacter baumannii [8] = assay: Potentiation of Azithromycin antibacterial activity against Acinetobacter baumannii AB5075 assessed as azithromycin MIC at 30 uM incubated for 16 hrs by broth microdilution method; assay type: functional
Klebsiella pneumoniae [9] = assay: Potentiation of Clarithromycin antibacterial activity against Klebsiella pneumoniae ATCC BAA-2146 assessed as clarithromycin MIC at 10 uM incubated for 16 hrs by broth microdilution method; assay type: functional
Acinetobacter baumannii [10] = assay: Potentiation of Clarithromycin antibacterial activity against Acinetobacter baumannii AB5075 assessed as reduction in clarithromycin MIC at 20 uM incubated for 16 hrs by broth microdilution method; assay type: functional
Acinetobacter baumannii [11] = assay: Potentiation of Azithromycin antibacterial activity against Acinetobacter baumannii AB5075 assessed as azithromycin MIC at 20 uM incubated for 16 hrs by broth microdilution method; assay type: functional
Klebsiella pneumoniae [12] = assay: Antibacterial activity against Klebsiella pneumoniae ATCC BAA-2146 assessed as inhibition of bacterial growth incubated for 16 hrs by broth microdilution method; assay type: functional
Summary of the method: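 Standalone MIC by broth microdilution. 6 h day cultures in cation-adjusted Mueller-Hinton broth (CAMHB) diluted to 5×10^5 CFU/mL. Compound added from 10 mM DMSO stock to 200 μM (highest concentration), then twofold serial dilution. Incubated stationary at 37 °C for 16 h.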

Acinetobacter baumannii [13] = assay: Potentiation of Clarithromycin antibacterial activity against Acinetobacter baumannii AB5075 assessed as fold reduction in clarithromycin MIC at 10 uM incubated for 16 hrs by broth microdilution method; assay type: functional
Summary of the method: (§1)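 Checkerboard-style potentiation by broth microdilution. 6 h day cultures in CAMHB diluted to 5×10^5 CFU/mL. Adjuvant added from 10 mM DMSO stock at fixed concentration throughout. […] Controls: antibiotic alone, adjuvant alone, media only. Incubated stationary at 37 °C for 16 h. MIC is lowest concentration with no visible growth; fold reduction taken against the antibiotic-alone lane.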

Acinetobacter baumannii [14] = assay: Potentiation of Clarithromycin antibacterial activity against Acinetobacter baumannii AB5075 assessed as clarithromycin MIC at 5 uM incubated for 16 hrs by broth microdilution method; assay type: functional
Escherichia coli [15] = assay: Potentiation of Clarithromycin antibacterial activity against Escherichia coli ATCC 25922 assessed as clarithromycin MIC at 2.5 uM incubated for 16 hrs by broth microdilution method; assay type: functional; summary of the method: as §1
Acinetobacter baumannii [16] = assay: Potentiation of rifampicin antibacterial activity against Acinetobacter baumannii AB5075 assessed as rifampicin MIC at 7.5 uM incubated for 16 hrs by broth microdilution method; assay type: functional
Summary of the method: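 A. baumannii AB5075 6 h day cultures in CAMHB subcultured to 5×10^5 CFU/mL; adjuvant added from 10 mM DMSO stock at fixed concentration, then rifampicin (DMSO) twofold serially diluted in adjuvant-containing broth. Antibiotic-alone and adjuvant-alone control lanes.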

Klebsiella pneumoniae [17] = assay: Potentiation of Clarithromycin antibacterial activity against Klebsiella pneumoniae ATCC BAA-2146 assessed as clarithromycin MIC at 7.5 uM incubated for 16 hrs by broth microdilution method; assay type: functional
[18] = Metabolic stability in human liver microsomes assessed as parent compound remaining in presence of NADPH measured at 1 hr by UV-UPLC analysis; assay type: ADME, Microsome
Acinetobacter baumannii [19] = assay: Potentiation of rifampicin antibacterial activity against Acinetobacter baumannii AB5075 assessed as rifampicin MIC at 30 uM incubated for 16 hrs by broth microdilution method; assay type: functional
Acinetobacter baumannii [20] = assay: Potentiation of Clarithromycin antibacterial activity against Acinetobacter baumannii AB5075 assessed as fold reduction in clarithromycin MIC at 30 uM incubated for 16 hrs by broth microdilution method; assay type: functional; summary of the method: as §1
Acinetobacter baumannii [21] = assay: Potentiation of Azithromycin antibacterial activity against Acinetobacter baumannii AB5075 assessed as azithromycin MIC at 7.5 uM incubated for 16 hrs by broth microdilution method; assay type: functional
Acinetobacter baumannii [22] = assay: Potentiation of Azithromycin antibacterial activity against Acinetobacter baumannii AB5075 assessed as azithromycin MIC at 2.5 uM incubated for 16 hrs by broth microdilution method; assay type: functional
Acinetobacter baumannii [23] = assay: Potentiation of Clarithromycin antibacterial activity against Acinetobacter baumannii AB5075 assessed as clarithromycin MIC at 30 uM incubated for 16 hrs by broth microdilution method; assay type: functional
Acinetobacter baumannii [24] = assay: Potentiation of erythromycin antibacterial activity against Acinetobacter baumannii AB5075 assessed as erythromycin MIC at 30 uM incubated for 16 hrs by broth microdilution method; assay type: functional
Acinetobacter baumannii [25] = assay: Potentiation of erythromycin antibacterial activity against Acinetobacter baumannii AB5075 assessed as erythromycin MIC at 20 uM incubated for 16 hrs by broth microdilution method; assay type: functional
Acinetobacter baumannii [26] = assay: Potentiation of Clarithromycin antibacterial activity against Acinetobacter baumannii AB5674 assessed as clarithromycin MIC at 10 uM incubated for 16 hrs by broth microdilution method; assay type: functional
[27] = Antiproliferative against human HepG2 cells assessed as reduction in cell viability incubated for 24 hrs by XTT assay; assay type: toxicity, cell-based
Acinetobacter baumannii [28] = assay: Potentiation of erythromycin antibacterial activity against Acinetobacter baumannii AB5075 assessed as erythromycin MIC at 2.5 uM incubated for 16 hrs by broth microdilution method; assay type: functional
Acinetobacter baumannii [29] = assay: Potentiation of Clarithromycin antibacterial activity against Acinetobacter baumannii AB5075 assessed as clarithromycin MIC at 7.5 uM incubated for 16 hrs by broth microdilution method; assay type: functional
Escherichia coli [30] = assay: Potentiation of Clarithromycin antibacterial activity against Escherichia coli ATCC 25922 assessed as clarithromycin MIC at 3 uM incubated for 16 hrs by broth microdilution method; assay type: functional
Acinetobacter baumannii [31] = assay: Potentiation of erythromycin antibacterial activity against Acinetobacter baumannii AB5075 assessed as erythromycin MIC at 10 uM incubated for 16 hrs by broth microdilution method; assay type: functional

Q: Which MIC (Acinetobacter baumannii [1]) does the source give for `Cl.Cl.Nc1nc(-c2ccc(NC(=O)Nc3cccc(-c4c[nH]c(N)n4)c3F)cc2F)c[nH]1` here?
A: ≤ 0.062 µg/mL

Q: And the MIC (Acinetobacter baumannii [2])?
A: 0.5 µg/mL

Q: What about the MIC (Acinetobacter baumannii [3]) of the same compound?
A: 7 ng/mL

Q: And the MIC (Pseudomonas aeruginosa [4])?
A: 0.5 µg/mL

Q: What about the MIC (Pseudomonas aeruginosa [5]) of the same compound?
A: 256 µM

Q: And the “fold change (FC)” value (Acinetobacter baumannii [6])?
A: 32

Q: And the MIC (Acinetobacter baumannii [7])?
A: 0.25 µg/mL

Q: And the MIC (Acinetobacter baumannii [8])?
A: ≤ 0.062 µg/mL

Q: And the MIC (Klebsiella pneumoniae [9])?
A: 2 µg/mL

Q: And the “fold change (FC)” value (Acinetobacter baumannii [10])?
A: >=512

Q: And the MIC (Acinetobacter baumannii [10]; Acinetobacter baumannii, AB5075)?
A: ≤ 0.062 µg/mL

Q: What about the MIC (Acinetobacter baumannii [11]) of the same compound?
A: ≤ 0.062 µg/mL

Q: What about the MIC (Klebsiella pneumoniae [12]) of the same compound?
A: > 200 µM

Q: And the “fold change (FC)” value (Acinetobacter baumannii [13])?
A: >=512

Q: What about the MIC (Acinetobacter baumannii [14]) of the same compound?
A: ≤ 0.062 µg/mL

Q: And the MIC (Escherichia coli [15])?
A: 32 µg/mL

Q: And the MIC (Acinetobacter baumannii [16])?
A: 0.015 µg/mL

Q: What about the MIC (Klebsiella pneumoniae [17]) of the same compound?
A: 16 µg/mL

Q: And the Stability [18]?
A: 87%

Q: And the MIC (Acinetobacter baumannii [19])?
A: 1 ng/mL

Q: What about the “fold change (FC)” value (Acinetobacter baumannii [20]) of the same compound?
A: >=512

Q: What about the MIC (Acinetobacter baumannii [21]) of the same compound?
A: 0.5 µg/mL

Q: What about the MIC (Acinetobacter baumannii [22]) of the same compound?
A: 32 µg/mL

Q: What about the MIC (Acinetobacter baumannii [23]) of the same compound?
A: ≤ 0.062 µg/mL

Q: What about the MIC (Acinetobacter baumannii [24]) of the same compound?
A: ≤ 0.062 µg/mL

Q: And the MIC (Acinetobacter baumannii [25])?
A: ≤ 0.062 µg/mL

Q: What about the MIC (Acinetobacter baumannii [26]) of the same compound?
A: ≤ 0.062 µg/mL

Q: And the IC50 at 24 h [27]?
A: 208 µg/mL

Q: And the MIC (Acinetobacter baumannii [28])?
A: 32 µg/mL

Q: And the MIC (Acinetobacter baumannii [29])?
A: ≤ 0.062 µg/mL

Q: What about the MIC (Escherichia coli [30]) of the same compound?
A: 4 µg/mL

Q: And the MIC (Acinetobacter baumannii [31])?
A: ≤ 0.062 µg/mL
